The values that follow come from ChEMBL document CHEMBL3272259, “Nitroimidazoles with antibacterial activity against Neisseria gonorrhoeae” (1977).

Converted amounts (≈) assume the structure as drawn. The source made the active and inactive calls.

One test deals with Clostridium perfringens. The experiment in a line: Antibacterial activity against Clostridium perfringens ATCC 13124 after 24 hrs by ten-fold serial dilution method. It is filed as functional. The following applies: ATCC 13124, 24 h. The essentials:
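Grown in Fluid Thioglycollate Broth and incubated 24 h at 37 °C. Growth was checked by eye after incubation. MIC was taken as the lowest concentration, in μg/mL, that prevented visible growth.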

The test system of a further test is Bacteroides fragilis. The experiment in a line: Antibacterial activity against Bacteroides fragilis ATCC 23745 after 24 hrs by ten-fold serial dilution method. It is filed as functional. The following applies: ATCC 23745, 24 h. The method, boiled down: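 Grown in Fluid Thioglycollate Broth and incubated 24 h at 37 °C. Growth was read by eye, and the MIC (µg/mL) is the lowest concentration that prevented visible growth.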

In a further test the test system is Neisseria gonorrhoeae. The experiment in a line: Antibacterial activity against Neisseria gonorrhoeae ATCC 19424 after 48 hrs by ten-fold serial dilution method. The following applies: ATCC 19424, 48 h. In kind it is functional. The method, boiled down:
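Tested on chocolate agar made from GC agar base with hemoglobin and Supplement C, incubated 48 h at 37 °C. Plates were checked visually, and the MIC (µg/mL) is the lowest concentration with no visible growth.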

For a further test, the system named is Trichomonas vaginalis. Put plainly: Antibacterial activity against Trichomonas vaginalis ATCC 30001 after 48 hrs by ten-fold serial dilution method. It is filed as functional. The following applies: ATCC 30001, 48 h. The method, boiled down:
(§1)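 Trichomonads were cultured in Diamond medium with 5% serum and incubated 48 h at 37 °C. Cultures were examined microscopically for motile cells, and the MIC (µg/mL) is the lowest concentration giving no motile organisms.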

Another test concerns Tritrichomonas foetus. The experiment in a line: Antibacterial activity against Tritrichomonas foetus 1002-96-27 after 48 hrs by ten-fold serial dilution method. The following applies: 1002-96-27, 48 h. It is filed as functional. The essentials:
as §1

For a further test, the system named is Pentatrichomonas hominis. Put plainly: Antibacterial activity against Pentatrichomonas hominis ATCC 30000 after 48 hrs by ten-fold serial dilution method. It is filed as functional. The following applies: ATCC 30000, 48 h. The method, boiled down:
as §1

In a further test the test system is Candida albicans. The experiment in a line: Antifungal activity against Candida albicans. In kind it is functional, organism-based.

The MIC is the smallest concentration in the dilution series that meets the test's criterion for growth inhibition. Read a low MIC as greater potency. For `Br.Cn1ccnc1SCCOc1ccc([N+](=O)[O-])cc1`, the MIC in the test on Clostridium perfringens is more than 100 mg/L; against Bacteroides fragilis, more than 100 mg/L; with Neisseria gonorrhoeae it was 100 mg/L; against Trichomonas vaginalis it was more than 100 mg/L; in the test with Tritrichomonas foetus, more than 100 mg/L; against Pentatrichomonas hominis it was more than 100 mg/L. Also, the result in the test on Candida albicans was inactive.

As to `CCOC(=O)c1ccc(OCCCCCCSc2ncc([N+](=O)[O-])n2C)c([N+](=O)[O-])c1`, the MIC with Clostridium perfringens was 100 mg/L (≈ 221 µM); with Bacteroides fragilis, 10 mg/L (≈ 22.1 µM); in the test with Neisseria gonorrhoeae, more than 100 mg/L; against Trichomonas vaginalis it was 10 mg/L (≈ 22.1 µM); in the test with Tritrichomonas foetus it was 100 mg/L (≈ 221 µM); against Pentatrichomonas hominis, 10 mg/L (≈ 22.1 µM). Besides, in the test with Candida albicans, the result was inactive.

As to `Cn1c([N+](=O)[O-])cnc1SCCCCCCCOc1ccccc1[N+](=O)[O-]`, the MIC with Clostridium perfringens was more than 100 mg/L; against Bacteroides fragilis, more than 100 mg/L; against Neisseria gonorrhoeae it was more than 100 mg/L; with Trichomonas vaginalis, 100 mg/L (≈ 254 µM); with Tritrichomonas foetus, 100 mg/L (≈ 254 µM); with Pentatrichomonas hominis it was 100 mg/L (≈ 254 µM). For the same compound, in the test on Candida albicans, the outcome was inactive.

Consider `Cn1c([N+](=O)[O-])cnc1[S+]([O-])CCCCCCCOc1ccccc1[N+](=O)[O-]` (centres undefined), for which the MIC in the test on Clostridium perfringens was more than 100 mg/L; in the test with Bacteroides fragilis it was 100 mg/L (≈ 244 µM); with Neisseria gonorrhoeae it was more than 100 mg/L; against Trichomonas vaginalis it was 100 mg/L (≈ 244 µM); in the test with Tritrichomonas foetus, 100 mg/L (≈ 244 µM); against Pentatrichomonas hominis it was 100 mg/L (≈ 244 µM). Moreover, the outcome in the test with Candida albicans was inactive.

Regarding `Cn1c([N+](=O)[O-])cnc1SCCCCCCCCCC(=O)O`, the MIC against Clostridium perfringens was 10 mg/L (≈ 30.4 µM); with Bacteroides fragilis, 10 mg/L (≈ 30.4 µM); against Neisseria gonorrhoeae it was 0.1 mg/L (≈ 0.304 µM); in the test on Trichomonas vaginalis it was 10 mg/L (≈ 30.4 µM); with Tritrichomonas foetus it was 1 mg/L (≈ 3.04 µM); against Pentatrichomonas hominis, 1 mg/L (≈ 3.04 µM). In the test with Candida albicans, the outcome was inactive.

For the compound `Cn1c([N+](=O)[O-])cnc1SCCC(=O)O`, the MIC with Clostridium perfringens, against Bacteroides fragilis, in the test with Neisseria gonorrhoeae, against Trichomonas vaginalis, with Tritrichomonas foetus and against Pentatrichomonas hominis was 10 mg/L (≈ 43.2 µM) in each case. Further, the outcome in the test with Candida albicans was inactive.

Consider `Cn1c([N+](=O)[O-])cnc1SCCCCCC(=O)O`, for which the MIC in the test on Clostridium perfringens is 10 mg/L (≈ 36.6 µM); against Bacteroides fragilis, 100 mg/L (≈ 366 µM); with Neisseria gonorrhoeae it was 0.1 mg/L (≈ 0.366 µM); with Trichomonas vaginalis it was 1 mg/L (≈ 3.66 µM); against Tritrichomonas foetus, 1 mg/L (≈ 3.66 µM); in the test with Pentatrichomonas hominis, 1 mg/L (≈ 3.66 µM). Besides, in the test with Candida albicans, the outcome was inactive.

As to `Cn1c([N+](=O)[O-])cnc1SCCCCCCCCC(=O)O`, the MIC with Clostridium perfringens is 10 mg/L (≈ 31.7 µM); in the test with Bacteroides fragilis, 10 mg/L (≈ 31.7 µM); with Neisseria gonorrhoeae it was 0.1 mg/L (≈ 0.317 µM); against Trichomonas vaginalis it was 10 mg/L (≈ 31.7 µM); in the test with Tritrichomonas foetus it was 10 mg/L (≈ 31.7 µM); against Pentatrichomonas hominis, 10 mg/L (≈ 31.7 µM). Besides, in the test with Candida albicans, the outcome was inactive.

`Cn1c([N+](=O)[O-])cnc1S(=O)(=O)CCCCCCCOc1ccccc1[N+](=O)[O-]`: the MIC in the test with Clostridium perfringens, in the test with Bacteroides fragilis, with Neisseria gonorrhoeae, in the test on Trichomonas vaginalis, in the test on Tritrichomonas foetus and in the test with Pentatrichomonas hominis was more than 100 mg/L throughout. In addition, the outcome with Candida albicans was inactive.

Consider `Cn1cc([N+](=O)[O-])nc1SCCCCCCC(=O)O`, for which the MIC against Clostridium perfringens is more than 100 mg/L; in the test on Bacteroides fragilis it was more than 100 mg/L; against Neisseria gonorrhoeae, more than 100 mg/L; with Trichomonas vaginalis it was 100 mg/L (≈ 348 µM); in the test with Tritrichomonas foetus it was 100 mg/L (≈ 348 µM); with Pentatrichomonas hominis, 100 mg/L (≈ 348 µM). The result in the test with Candida albicans was inactive.

Regarding `Cn1c([N+](=O)[O-])cnc1SCCCCCCCCCCC(=O)O`, the MIC in the test on Clostridium perfringens stood at 10 mg/L (≈ 29.1 µM); in the test on Bacteroides fragilis it was 10 mg/L (≈ 29.1 µM); in the test with Neisseria gonorrhoeae, 0.1 mg/L (≈ 0.291 µM); against Trichomonas vaginalis, 10 mg/L (≈ 29.1 µM); with Tritrichomonas foetus, 10 mg/L (≈ 29.1 µM); in the test with Pentatrichomonas hominis, 10 mg/L (≈ 29.1 µM). Besides, the result with Candida albicans was inactive.

Regarding `Cn1c([N+](=O)[O-])cnc1SCCCCOc1ccc(C(=O)O)cc1`, the MIC was 10 mg/L (≈ 28.5 µM) in the test on Clostridium perfringens; 10 mg/L (≈ 28.5 µM) with Bacteroides fragilis; 100 mg/L (≈ 285 µM) against Neisseria gonorrhoeae; 1 mg/L (≈ 2.85 µM) with Trichomonas vaginalis; 1 mg/L (≈ 2.85 µM) against Tritrichomonas foetus; 1 mg/L (≈ 2.85 µM) in the test on Pentatrichomonas hominis. Besides, the outcome in the test on Candida albicans was inactive.

Turning to `Cn1c([N+](=O)[O-])cnc1SCCCCCCCCCCCCCCCC(=O)O`, the MIC in the test on Clostridium perfringens is more than 100 mg/L; in the test with Bacteroides fragilis, more than 100 mg/L; in the test with Neisseria gonorrhoeae, more than 100 mg/L; against Trichomonas vaginalis, 100 mg/L (≈ 242 µM); against Tritrichomonas foetus it was 100 mg/L (≈ 242 µM); in the test on Pentatrichomonas hominis it was 100 mg/L (≈ 242 µM). For the same compound, the result in the test on Candida albicans was inactive.

As for `COC(=O)CCCCCCCCCC[S+]([O-])c1ncc([N+](=O)[O-])n1C` (centres undefined), the MIC is more than 100 mg/L with Clostridium perfringens; more than 100 mg/L in the test on Bacteroides fragilis; 100 mg/L (≈ 268 µM) in the test with Neisseria gonorrhoeae; 100 mg/L (≈ 268 µM) in the test with Trichomonas vaginalis; 100 mg/L (≈ 268 µM) in the test on Tritrichomonas foetus; 100 mg/L (≈ 268 µM) with Pentatrichomonas hominis. For the same compound, in the test with Candida albicans, the outcome was inactive.

Take `Br.Cn1ccnc1SCCCCOc1ccccc1`: the MIC in the test on Clostridium perfringens is more than 100 mg/L; against Bacteroides fragilis it was more than 100 mg/L; in the test on Neisseria gonorrhoeae it was 100 mg/L; against Trichomonas vaginalis it was more than 100 mg/L; in the test with Tritrichomonas foetus it was more than 100 mg/L; against Pentatrichomonas hominis, more than 100 mg/L. Besides, the result in the test with Candida albicans was inactive.

On to `Cn1c([N+](=O)[O-])cnc1SCCOc1ccc(Br)cc1`, for which the MIC is more than 100 mg/L against Clostridium perfringens; 100 mg/L (≈ 279 µM) against Bacteroides fragilis; more than 100 mg/L with Neisseria gonorrhoeae; 10 mg/L (≈ 27.9 µM) in the test on Trichomonas vaginalis; 10 mg/L (≈ 27.9 µM) with Tritrichomonas foetus; 10 mg/L (≈ 27.9 µM) against Pentatrichomonas hominis. Also, the outcome with Candida albicans was inactive.

Take `Cn1ccnc1SCCOc1ccc(C(=O)O)cc1`: the MIC with Clostridium perfringens, with Bacteroides fragilis, with Neisseria gonorrhoeae, in the test on Trichomonas vaginalis, against Tritrichomonas foetus and against Pentatrichomonas hominis was more than 100 mg/L in each case. Besides, the outcome with Candida albicans was inactive.
